Experimental findings from PubChem BioAssay AID588732 (Vanderbilt Specialized Chemistry Center, 2011) are described below.

What is called Emax is the greatest response seen or fitted, relative to the assay's reference.

SMILES strings stand for the structures. Active and inactive are the calls of the source.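 Rule for the calls: active = compound shifting glutamate potency twofold either way, or pushing peak response under 75% or over a set limit; inactive = the rest.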

In this assay the target is Metabotropic glutamate receptor 8 (Rattus norvegicus) (UniProt P70579). The assay is described as follows: rat mGlu8 allosteric modulation, glutamate curve shift, profiling panel, selectivity assay for mGlu5 PAM project, thallium flux, HEK/GIRK cells (AID 588732). As to conditions: glutamate CRC shift, at 10 µM; for Emax: measured here: glutamate max response with compound. Summed up:
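Test system: rat mGlu8 receptor expressed in HEK/GIRK cells; Also added: glutamate agonist concentration-response curve; Compound: 10 µM test compound, single dose; Controls: glutamate curve without test compound as reference; Read-out: glutamate EC50 shift and %Emax versus no-compound curve; Measured by: FluoZin2 fluorescence slope reporting thallium flux.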

Metabotropic glutamate receptor 8 (Rattus norvegicus), sequence (P70579 whole entry, looked up): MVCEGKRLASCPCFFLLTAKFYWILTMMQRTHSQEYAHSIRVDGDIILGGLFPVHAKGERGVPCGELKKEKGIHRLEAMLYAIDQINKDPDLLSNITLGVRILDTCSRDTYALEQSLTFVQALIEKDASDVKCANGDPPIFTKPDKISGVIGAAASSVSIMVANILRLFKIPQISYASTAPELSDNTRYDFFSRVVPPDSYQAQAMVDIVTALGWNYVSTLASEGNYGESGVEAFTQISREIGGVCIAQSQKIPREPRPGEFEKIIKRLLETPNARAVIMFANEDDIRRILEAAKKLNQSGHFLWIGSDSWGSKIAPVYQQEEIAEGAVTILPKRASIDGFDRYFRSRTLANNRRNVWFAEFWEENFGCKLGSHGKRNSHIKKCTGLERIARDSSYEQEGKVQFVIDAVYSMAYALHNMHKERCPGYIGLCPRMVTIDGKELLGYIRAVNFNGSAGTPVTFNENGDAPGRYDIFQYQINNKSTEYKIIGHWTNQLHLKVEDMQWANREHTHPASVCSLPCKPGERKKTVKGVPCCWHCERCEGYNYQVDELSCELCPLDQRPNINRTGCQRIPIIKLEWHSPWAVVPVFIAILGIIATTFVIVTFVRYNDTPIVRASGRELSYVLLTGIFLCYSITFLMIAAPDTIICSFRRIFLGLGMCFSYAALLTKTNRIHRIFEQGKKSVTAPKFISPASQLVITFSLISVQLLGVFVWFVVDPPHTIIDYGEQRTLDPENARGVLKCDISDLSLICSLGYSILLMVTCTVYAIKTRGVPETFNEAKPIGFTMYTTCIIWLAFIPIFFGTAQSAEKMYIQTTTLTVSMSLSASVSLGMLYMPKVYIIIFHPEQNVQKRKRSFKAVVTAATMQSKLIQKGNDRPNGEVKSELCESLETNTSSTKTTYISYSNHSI

Regarding `C[C@@H](NC(=O)c1ccc(C#Cc2cccc(F)c2)cn1)C(C)(C)O`, the fold shift was 1.36 (inactive) and the Emax came out at 89%.
The like results for `CC1(NC(=O)c2ccc(C#Cc3cccc(F)c3)cn2)COC1` were, in that order, 1.1 (inactive) and 92%.
